ChEMBL document CHEMBL1132695, “2-(diethylamino)thieno1,3ŏxazin-4-ones as stable inhibitors of human leukocyte elastase” (J Med Chem, 1999)

Columns and labels:
[1] = biological target: T1, Neutrophil elastase (Homo sapiens) (UniProt P08246); experiment: Koff was the deacylation association equilibrium rate constant of a competitive inhibition human leukocyte elastase(HLE).
T1 sequence (whole entry): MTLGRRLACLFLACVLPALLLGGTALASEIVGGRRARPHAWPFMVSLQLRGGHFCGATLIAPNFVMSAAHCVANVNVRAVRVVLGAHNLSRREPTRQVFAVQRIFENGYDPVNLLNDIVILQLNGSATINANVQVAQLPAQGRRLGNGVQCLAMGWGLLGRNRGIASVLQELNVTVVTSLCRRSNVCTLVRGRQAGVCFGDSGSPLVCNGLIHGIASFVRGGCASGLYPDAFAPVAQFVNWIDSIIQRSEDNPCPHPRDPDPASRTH
In short: (§1)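 Elastase purified from human leukocytes by affinity chromatography; enzyme stock diluted into 50 mM sodium phosphate, 500 mM NaCl, pH 7.8. Substrate Suc-Ala-Ala-Pro-Val-pNA at 100 μM final (1.3 Km); inhibitor in DMSO added to cuvette. Progress-curve method at 25 °C, at least five inhibitor concentrations for oxazinones (single 2 μM for thiazinones); curves fitted for kobs, giving Kd, Ki, kon (acylation) and koff (deacylation).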

Neutrophil elastase [2] = biological target: T2, Neutrophil elastase (Homo sapiens, UniProt P08246); experiment: (§2) Inhibitory activity against human leukocyte elastase; in short: as §1
T2 sequence (P08246 whole entry): T1 sequence (whole entry)

[3] = The alkaline hydrolysis second order rate constant(K OH) taken as log K.
Neutrophil elastase [4] = biological target: T2, Neutrophil elastase; experiment: as §2; in short: as §1; remark: listed apart in the source
[5] = biological target: T1, Neutrophil elastase (Homo sapiens); experiment: Kon was the acylation association equilibrium rate constant of a competitive inhibition of human leukocyte elastase(HLE).; in short: as §1
[6] = The alkaline hydrolysis second order rate constant(K OH) of the compound; format: ADME
In short: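 Spectrophotometric hydrolysis in aqueous buffer pH 11.25 at 25 °C; loss of long-wavelength UV chromophore followed at 335 nm as first-order exponential decay. Compounds from DMSO stocks, final 15–20 μM, 5% DMSO final. Second-order rate constant kOH- calculated from first-order rates.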

Neutrophil elastase [7] = biological target: T2, Neutrophil elastase; experiment: as §2; in short: as §1; remark: listed apart in the source

Structure (SMILES): CCN(CC)c1nc2ccccc2c(=O)o1
- k off [1]: 0.00079 s⁻¹
- Ki (Neutrophil elastase [2]): 0.31 µM
- Log K [3]: 0.77
- Ki (Neutrophil elastase [4]): 0.302 µM
- k on [5]: 2600 M⁻¹ s⁻¹
- K [6]: 5.9 M⁻¹ s⁻¹

Structure (SMILES): CCN(CC)c1nc2sc3c(c2c(=O)o1)C(C)CCC3 (stereo not drawn)
- k off [1]: 1.3e-05 s⁻¹
- Ki (Neutrophil elastase [2]): 0.21 µM
- Log K [3]: -1.41
- Ki (Neutrophil elastase [4]): 0.204 µM
- k on [5]: 63 M⁻¹ s⁻¹
- K [6]: 0.039 M⁻¹ s⁻¹

Structure (SMILES): CCN(CC)c1nc2scc(C)c2c(=O)o1
- k off [1]: 6.4e-05 s⁻¹
- Kd (Neutrophil elastase [2]): 5.5 µM
- Ki (Neutrophil elastase [2]): 0.45 µM
- Log K [3]: -1.14
- Ki (Neutrophil elastase [4]): 0.447 µM
- k on [5]: 140 M⁻¹ s⁻¹
- K [6]: 0.073 M⁻¹ s⁻¹

Structure (SMILES): CCN(CC)c1nc2sc3c(c2c(=O)o1)CCCC3
- k off [1]: 3.2e-05 s⁻¹
- Ki (Neutrophil elastase [2]): 0.013 µM
- Log K [3]: -1.49
- Ki (Neutrophil elastase [4]): 0.0126 µM
- k on [5]: 2500 M⁻¹ s⁻¹
- K [6]: 0.032 M⁻¹ s⁻¹

Structure (SMILES): CCN(CC)c1nc2ccsc2c(=O)o1
- k off [1]: 4.3e-05 s⁻¹
- Ki (Neutrophil elastase [2]): 0.13 µM
- Log K [3]: -0.95
- Ki (Neutrophil elastase [7]): 0.132 µM
- k on [5]: 330 M⁻¹ s⁻¹
- K [6]: 0.11 M⁻¹ s⁻¹

Structure (SMILES): CCN(CC)c1nc2sc3ccccc3c2c(=O)o1
- k off [1]: 5.5e-05 s⁻¹
- Ki (Neutrophil elastase [2]): 0.0058 µM
- Log K [3]: -1.13
- Ki (Neutrophil elastase [4]): 0.00575 µM
- k on [5]: 9500 M⁻¹ s⁻¹
- K [6]: 0.075 M⁻¹ s⁻¹

Structure (SMILES): CCN(CC)c1nc2sc3c(c2c(=O)o1)CCC3
- k off [1]: 4.5e-05 s⁻¹
- Ki (Neutrophil elastase [2]): 0.013 µM
- Log K [3]: -1.03
- Ki (Neutrophil elastase [4]): 0.0126 µM
- k on [5]: 3600 M⁻¹ s⁻¹
- K [6]: 0.094 M⁻¹ s⁻¹

Structure (SMILES): CCN(CC)c1nc2sc(C(N)=O)c(C)c2c(=O)o1
- k off [1]: 0.00036 s⁻¹
- Kd (Neutrophil elastase [2]): 0.62 µM
- Ki (Neutrophil elastase [2]): 0.091 µM
- Log K [3]: -0.4
- Ki (Neutrophil elastase [4]): 0.0912 µM
- k on [5]: 4000 M⁻¹ s⁻¹
- K [6]: 0.4 M⁻¹ s⁻¹

Structure (SMILES): CCN(CC)c1nc2sccc2c(=O)o1
- k off [1]: 0.00014 s⁻¹
- Ki (Neutrophil elastase [2]): 0.26 µM
- Log K [3]: -0.91
- Ki (Neutrophil elastase [4]): 0.257 µM
- k on [5]: 530 M⁻¹ s⁻¹
- K [6]: 0.12 M⁻¹ s⁻¹

Structure (SMILES): CCN(CC)c1nc2sc3c(c2c(=O)o1)CCCCC3
- k off [1]: 4.3e-05 s⁻¹
- Ki (Neutrophil elastase [2]): 0.044 µM
- Log K [3]: -1.42
- Ki (Neutrophil elastase [4]): 0.0437 µM
- k on [5]: 990 M⁻¹ s⁻¹
- K [6]: 0.038 M⁻¹ s⁻¹

Structure (SMILES): CCN(CC)c1nc2scc(C(C)C)c2c(=O)o1
- k off [1]: 0.00013 s⁻¹
- Ki (Neutrophil elastase [2]): 0.013 µM
- Log K [3]: -1.27
- Ki (Neutrophil elastase [4]): 0.0132 µM
- k on [5]: 10000 M⁻¹ s⁻¹
- K [6]: 0.054 M⁻¹ s⁻¹
